Results reported in ChEMBL document CHEMBL3817756, “Synthesis and Anti-Influenza Activity of Pyridine, Pyridazine, and Pyrimidine C-Nucleosides as Favipiravir (T-705) Analogues” (J Med Chem, 2016).
Calls of active or inactive are those of the source. The rule behind the calls is not given here.

Experiments:
[1] = test system: Tni; assay: Binding affinity to recombinant Influenza A virus A/chicken/Nanchang/3-120/01(H3N2) RNA polymerase subunit C-terminal TAP/His6-tagged PA/PB1/PB2 expressed in Tni cells assessed as compound incorporation by measuring 14-mer product formation using 5'-pApG/14-nucleotide RNA with U as nucleotide as primer/template at 100 uM after 30 mins in presence of [alpha-33P]CTP by PAGE analysis; type: cell-based
[2] = test system: Tni; assay: Binding affinity to recombinant Influenza A virus A/chicken/Nanchang/3-120/01(H3N2) RNA polymerase subunit C-terminal TAP/His6-tagged PA/PB1/PB2 expressed in Tni cells assessed as compound incorporation by measuring 10 to 14-mer product formation using 5'-pApG/14-nucleotide RNA with C as nucleotide as primer/template at 100 uM after 30 mins in presence of [alpha-33P]CTP by PAGE analysis; type: cell-based
[3] = Inhibition of recombinant human Norovirus GII.4 RNA-dependent RNA polymerase expressed in Escherichia coli assessed as inhibition of [3H]UTP incorporation using HCV 5'-untranslated region RNA template incubated for 2.5 hrs by radiometric assay
[4] = Inhibition of HCV NS5B RNA-dependent RNA polymerase assessed as inhibition of [3H]CTP incorporation using HCV 5'-untranslated region RNA template incubated for 2 hrs; design: species or system Hepacivirus hominis
[5] = Inhibition of human rhinovirus 16 RNA-dependent RNA polymerase assessed as inhibition of [3H]UTP incorporation using HCV 5'-untranslated region RNA template incubated for 2.5 hrs by radiometric assay; design: species or system rhinovirus A16
[6] = test system: A549; assay: Drug metabolism in human A549 cells assessed as nucleoside triphosphate formation at 50 uM after 24 hrs by LC-MS/Ms analysis; type: ADME, cell-based; details: a549, 24 h, BLD = below limit of detection
[7] = test system: Influenza A virus; assay: Antiviral activity against Influenza A virus A/WSN/33(H1N1) infected in MDCK cells assessed as inhibition of neuraminidase activity using 2'-(4-methylumbelliferyl)-alpha-D-N-acetylneuraminic acid substrate pretreated with cells for 24 hrs followed by viral infection measured after 20 hrs by fluorescence assay; type: functional, organism-based; details: A/WSN/1933(H1N1)
Summary of the method: (§1)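 MDCK cells at 1 × 10^4 cells/well in DMEM with 0.3% FBS, 1% penicillin/streptomycin and 1% DMSO. After 24 h, serially diluted compound was added for a further 24 h. Cells were infected with A/WSN/33 at 250 IU/well for 20 h at 37 °C. Supernatant was replaced with 25 μM MUNANA in 33 mM MES, pH 6.5, for 45 min at 30 °C. Reaction stopped with glycine pH 10.5/25% ethanol; fluorescence read at ex 355/em 460 nm. EC50 averaged over n ≥ 2.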

[8] = Prodrug conversion in NHBE cells assessed as ((2R,3S,4R,5S)-5-(2-carbamoyl-3-fluoropyridin-4-yl)-3,4-dihydroxytetrahydrofuran-2-yl)methyl tetrahydrogen triphosphate level per million cells at 50 uM after 24 hrs by LC-MS/Ms analysis; type: ADME, cell-based; details: human
[9] = test system: A549; assay: Prodrug conversion in human A549 cells assessed as ((2R,3S,4R,5S)-5-(2-carbamoyl-3-fluoropyridin-4-yl)-3,4-dihydroxytetrahydrofuran-2-yl)methyl tetrahydrogen triphosphate level per million cells at 50 uM after 24 hrs by LC-MS/Ms analysis; type: ADME, cell-based; details: a549, 24 h
[10] = test system: MDCK; assay: Prodrug conversion in MDCK cells assessed as ((2R,3S,4R,5S)-5-(2-carbamoyl-3-fluoropyridin-4-yl)-3,4-dihydroxytetrahydrofuran-2-yl)methyl tetrahydrogen triphosphate level per million cells at 50 uM after 24 hrs by LC-MS/Ms analysis; type: ADME, cell-based, Canis lupus familiaris; details: dog
[11] = Prodrug conversion in NHBE cells assessed as ((2R,3S,4R,5S)-5-(2-carbamoyl-3-fluoropyridin-4-yl)-3,4-dihydroxytetrahydrofuran-2-yl)methyl dihydrogen phosphate level per million cells at 50 uM after 24 hrs by LC-MS/Ms analysis; type: ADME, cell-based; details: human
[12] = test system: A549; assay: Prodrug conversion in human A549 cells assessed as ((2R,3S,4R,5S)-5-(2-carbamoyl-3-fluoropyridin-4-yl)-3,4-dihydroxytetrahydrofuran-2-yl)methyl dihydrogen phosphate level per million cells at 50 uM after 24 hrs by LC-MS/Ms analysis; type: ADME, cell-based; details: a549, 24 h
[13] = test system: MDCK; assay: Prodrug conversion in MDCK cells assessed as ((2R,3S,4R,5S)-5-(2-carbamoyl-3-fluoropyridin-4-yl)-3,4-dihydroxytetrahydrofuran-2-yl)methyl dihydrogen phosphate level per million cells at 50 uM after 24 hrs by LC-MS/Ms analysis; type: ADME, cell-based, Canis lupus familiaris; details: dog
[14] = test system: Influenza A virus; assay: Antiviral activity against Influenza A virus A/WSN/33(H1N1) infected in human A549 cells; type: functional, organism-based; details: A/WSN/1933(H1N1)
[15] = test system: Influenza A virus; assay: Antiviral activity against Influenza A virus infected in MDCK cells; type: functional, organism-based; summary of the method: as §1
[16] = Cytotoxicity against MDCK cells after 10 mins by CellTiter-Glo assay; type: cell-based, Canis lupus familiaris; details: dog
Summary of the method: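 Uninfected cultures run in parallel with the MDCK neuraminidase antiviral assay. CellTiter-Glo reagent added, 10 min at room temperature, luminescence read.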

[17] = test system: Blood; assay: Prodrug conversion in Balb/c mouse assessed as 4-((2S,3R,4S,5R)-3,4-dihydroxy-5-(hydroxymethyl)tetrahydrofuran-2-yl)-3-fluoropicolinamide level in blood at 2 mg/kg, iv measured at 0.25 hrs post dose by LC-MS/MS analysis; type: ADME, organism-based; details: in vivo
Summary of the method: (§2)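 Female Balb/c mice (N = 2), fasted overnight, given the prodrug IV at 2 mg/kg in 10% DMSO/60% PEG400/30% water. Under isoflurane anaesthesia, blood sampled at 0.25 and 2 h post dose. Parent nucleoside measured in blood; monophosphate and triphosphate measured in lung.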

[18] = test system: Lung; assay: Prodrug conversion in Balb/c mouse assessed as ((2R,3S,4R,5S)-5-(2-carbamoyl-3-fluoropyridin-4-yl)-3,4-dihydroxytetrahydrofuran-2-yl)methyl dihydrogen phosphate level in lung at 2 mg/kg, iv measured at 0.25 hrs post dose by LC-MS/MS analysis; type: ADME, organism-based; details: in vivo; summary of the method: as §2
[19] = test system: Lung; assay: Prodrug conversion in Balb/c mouse assessed as ((2R,3S,4R,5S)-5-(2-carbamoyl-3-fluoropyridin-4-yl)-3,4-dihydroxytetrahydrofuran-2-yl)methyl tetrahydrogen triphosphate level in lung at 2 mg/kg, iv measured at 0.25 hrs post dose by LC-MS/MS analysis; type: ADME, organism-based; details: in vivo; summary of the method: as §2
[20] = test system: Influenza A virus; assay: Antiviral activity against Influenza A virus A/WSN/33(H1N1) infected in NHBE cells; type: functional, organism-based; details: A/WSN/1933(H1N1)
[21] = test system: Blood; assay: Prodrug conversion in Balb/c mouse assessed as 4-((2S,3R,4S,5R)-3,4-dihydroxy-5-(hydroxymethyl)tetrahydrofuran-2-yl)-3-fluoropicolinamide level in blood at 2 mg/kg, iv measured at 2 hrs post dose by LC-MS/MS analysis; type: ADME, organism-based; details: in vivo; summary of the method: as §2
[22] = test system: Lung; assay: Prodrug conversion in Balb/c mouse assessed as ((2R,3S,4R,5S)-5-(2-carbamoyl-3-fluoropyridin-4-yl)-3,4-dihydroxytetrahydrofuran-2-yl)methyl dihydrogen phosphate level in lung at 2 mg/kg, iv measured at 2 hrs post dose by LC-MS/MS analysis; type: ADME, organism-based; details: in vivo; summary of the method: as §2
[23] = test system: Lung; assay: Prodrug conversion in Balb/c mouse assessed as ((2R,3S,4R,5S)-5-(2-carbamoyl-3-fluoropyridin-4-yl)-3,4-dihydroxytetrahydrofuran-2-yl)methyl tetrahydrogen triphosphate level in lung at 2 mg/kg, iv measured at 2 hrs post dose by LC-MS/MS analysis; type: ADME, organism-based; details: in vivo, BLD = below limit of detection; summary of the method: as §2
[24] = Drug metabolism in NHBE cells assessed as ((2R,3S,4R,5S)-5-(2-carbamoyl-3-fluoropyridin-4-yl)-3,4-dihydroxytetrahydrofuran-2-yl)methyl tetrahydrogen triphosphate level per million cells at 50 uM after 24 hrs by LC-MS/Ms analysis; type: ADME, cell-based; details: human
[25] = test system: A549; assay: Drug metabolism in human A549 cells assessed as ((2R,3S,4R,5S)-5-(2-carbamoyl-3-fluoropyridin-4-yl)-3,4-dihydroxytetrahydrofuran-2-yl)methyl tetrahydrogen triphosphate level per million cells at 50 uM after 24 hrs by LC-MS/Ms analysis; type: ADME, cell-based; details: a549, 24 h
[26] = test system: MDCK; assay: Drug metabolism in MDCK cells assessed as ((2R,3S,4R,5S)-5-(2-carbamoyl-3-fluoropyridin-4-yl)-3,4-dihydroxytetrahydrofuran-2-yl)methyl tetrahydrogen triphosphate level per million cells at 50 uM after 24 hrs by LC-MS/Ms analysis; type: ADME, cell-based, Canis lupus familiaris; details: dog
[27] = Drug metabolism in NHBE cells assessed as ((2R,3S,4R,5S)-5-(2-carbamoyl-3-fluoropyridin-4-yl)-3,4-dihydroxytetrahydrofuran-2-yl)methyl dihydrogen phosphate level per million cells at 50 uM after 24 hrs by LC-MS/Ms analysis; type: ADME, cell-based; details: human
[28] = test system: A549; assay: Drug metabolism in human A549 cells assessed as ((2R,3S,4R,5S)-5-(2-carbamoyl-3-fluoropyridin-4-yl)-3,4-dihydroxytetrahydrofuran-2-yl)methyl dihydrogen phosphate level per million cells at 50 uM after 24 hrs by LC-MS/Ms analysis; type: ADME, cell-based; details: a549, 24 h
[29] = test system: MDCK; assay: Drug metabolism in MDCK cells assessed as ((2R,3S,4R,5S)-5-(2-carbamoyl-3-fluoropyridin-4-yl)-3,4-dihydroxytetrahydrofuran-2-yl)methyl dihydrogen phosphate level per million cells at 50 uM after 24 hrs by LC-MS/Ms analysis; type: ADME, cell-based, Canis lupus familiaris; details: dog

NC(=O)c1nccc([C@@H]2O[C@H](COP(=O)(O)OP(=O)(O)OP(=O)(O)O)[C@@H](O)[C@H]2O)c1F
Activity [1]: Active | Activity [2]: Active | IC50 [3]: 3.5 µM | IC50 [4]: 5.3 µM | IC50 [5]: 4 µM

NC(=O)c1nccc([C@@H]2O[C@H](CO)[C@@H](O)[C@H]2O)c1Cl
Drug metabolism [6]: BLD

C[C@H](NP(=O)(OC[C@H]1O[C@@H](c2ccnc(C(N)=O)c2F)[C@H](O)[C@@H]1O)Oc1ccccc1)C(=O)CC1CCCCC1 (some centres not stated)
EC50 [7]: 129 µM | Drug metabolism ([8]; BLD = below limit of detection): BLD | Drug metabolism ([9]; BLD = below limit of detection): BLD | Drug metabolism ([10]; BLD = below limit of detection): BLD | Drug metabolism [11]: 42.6 pmol | Drug metabolism [12]: 59.5 pmol | Drug metabolism [13]: 44.7 pmol | EC50 [14]: 74.1 µM | EC50 [15]: 129 µM

Cn1cc([C@@H]2O[C@H](CO)[C@@H](O)[C@H]2O)c(=O)c(C(N)=O)n1
EC50 [7]: 91 µM | CC50 at 10 min [16]: 291 µM | Drug metabolism [6]: BLD

NC(=O)c1nc(F)cn([C@@H]2O[C@H](CO)[C@@H](O)[C@H]2O)c1=O
EC50 [7]: 2.2 µM | CC50 at 10 min [16]: > 400 µM

NC(=O)c1nccc([C@@H]2O[C@H](CO)[C@@H](O)[C@H]2F)c1F
EC50 [7]: 87 µM | CC50 at 10 min [16]: 306 µM

CC(C)(C)C(=O)OCOP(=O)(OCOC(=O)C(C)(C)C)OC[C@H]1O[C@@H](c2ccnc(C(N)=O)c2F)[C@H](O)[C@@H]1O
EC50 [7]: 5.8 µM | CC50 at 10 min [16]: > 400 µM | Drug metabolism [8]: 7.22 pmol | Drug metabolism [9]: 5 pmol | Drug metabolism [10]: 179 pmol | Drug metabolism [11]: 113 pmol | Drug metabolism [12]: 74 pmol | Drug metabolism [13]: 248 pmol | Drug metabolism [17]: 1436 nM | Drug metabolism [18]: 1764 nM | Drug metabolism [19]: < 60 nM | EC50 [20]: 57.5 µM | EC50 [14]: 34.7 µM | EC50 [15]: 5.8 µM | Drug metabolism [21]: 422 nM | Drug metabolism [22]: 792 nM | Drug metabolism [23]: BLD

NC(=O)c1nccc([C@@H]2O[C@H](CO)[C@@H](O)[C@H]2O)n1
EC50 [7]: 8.7 µM | CC50 at 10 min [16]: > 200 µM | Drug metabolism [6]: BLD

NC(=O)c1nccc([C@@H]2O[C@](F)(CO)[C@@H](O)[C@H]2O)c1F
EC50 [7]: 98 µM | CC50 at 10 min [16]: 185 µM | Drug metabolism [6]: BLD

NC(=O)c1nccc([C@@H]2O[C@H](CO)[C@@H](O)[C@H]2O)c1F
EC50 [7]: 1.9 µM | CC50 at 10 min [16]: > 400 µM | Drug metabolism [24]: 21.6 pmol | Drug metabolism [25]: 11.6 pmol | Drug metabolism [26]: 192 pmol | Drug metabolism [27]: 262 pmol | Drug metabolism [28]: 41 pmol | Drug metabolism [29]: 48.5 pmol | EC50 [20]: 29.5 µM | EC50 [14]: 52 µM | EC50 [15]: 1.9 µM

COc1c(C(N)=O)ccnc1[C@@H]1O[C@H](CO)[C@@H](O)[C@H]1O
EC50 [7]: 88 µM | CC50 at 10 min [16]: 207 µM

C=Cc1c([C@@H]2O[C@H](CO)[C@@H](O)[C@H]2O)ccnc1C(N)=O
EC50 [7]: 58 µM | CC50 at 10 min [16]: 152 µM

C#Cc1c([C@@H]2O[C@H](CO)[C@@H](O)[C@H]2O)ccnc1C(N)=O
EC50 [7]: 36 µM | CC50 at 10 min [16]: 98 µM

NC(=O)c1cc([C@@H]2O[C@H](CO)[C@@H](O)[C@H]2O)ccn1
Drug metabolism [6]: BLD

NC(=O)c1nc(F)cnc1O [FAVIPIRAVIR]
EC50 [7]: 2.7 µM | CC50 at 10 min [16]: > 400 µM

NC(=O)c1nccc([C@@H]2O[C@H](CO)[C@@H](O)[C@H]2O)c1O
EC50 [7]: 1.3 µM | CC50 at 10 min [16]: 2 µM
